Laboratory results taken from PubChem BioAssay AID588748 (Vanderbilt Specialized Chemistry Center, 2011).
Active and inactive are the calls of the source.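 The calls were made as follows: active = a clear dose-dependent boost of the acetylcholine calcium response in rat M2 cells, with a fitted potency; inactive = the rest.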

Target: Muscarinic acetylcholine receptor M2 (Rattus norvegicus) (UniProt P10980)
Test: potentiation of ACh at rat M2 – CHO Gqi5 cells, calcium fluorescence, counter-screen for M4 PAM project, dose response (AID 588748)
Conditions: CHO rM2/Gqi5 calcium mobilization, PAM mode, FDSS
How it was run: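 Material: rat M2/Gqi5 CHO cells; reagent: acetylcholine at EC20, followed by acetylcholine at EC80; times: compound 144 s before EC20 ACh, EC80 ACh 86 s later, 37 °C; detection: Fluo-4 fluorescence of calcium mobilization; measure: EC50 and percent ACh max response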

Muscarinic acetylcholine receptor M2 (Rattus norvegicus), sequence (P10980 whole entry, looked up): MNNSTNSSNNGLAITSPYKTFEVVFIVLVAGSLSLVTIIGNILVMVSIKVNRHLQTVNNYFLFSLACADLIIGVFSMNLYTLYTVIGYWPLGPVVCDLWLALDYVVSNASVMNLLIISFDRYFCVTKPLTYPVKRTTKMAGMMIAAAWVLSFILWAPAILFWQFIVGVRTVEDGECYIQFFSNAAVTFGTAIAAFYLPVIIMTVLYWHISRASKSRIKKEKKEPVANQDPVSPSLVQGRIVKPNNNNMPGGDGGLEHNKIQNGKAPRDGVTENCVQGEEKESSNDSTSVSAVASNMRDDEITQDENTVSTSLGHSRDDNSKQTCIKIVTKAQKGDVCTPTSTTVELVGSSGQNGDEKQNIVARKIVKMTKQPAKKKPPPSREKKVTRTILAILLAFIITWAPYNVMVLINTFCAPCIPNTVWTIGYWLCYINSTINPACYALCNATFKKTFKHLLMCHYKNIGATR

## Cc1nc2sc(C(=O)NCc3ccncn3)c(N)c2c(C)c1Cl
At 30 µM (top of the series)
  percent of ACh max response: inactive

## Cc1nc2sc(C(=O)NCc3nccs3)c(N)c2c(C)c1Cl
At 30 µM (top of the series)
  percent of ACh max response: inactive

## Cc1nc2sc(C(=O)NCc3cccc(F)c3F)c(N)c2c(C)c1Cl
At 30 µM (top of the series)
  percent of ACh max response: inactive

## Cc1nc2sc(C(=O)NCc3ccncc3)c(N)c2c(C)c1Cl
At 45.3 µM (top of the series)
  percent of ACh max response: inactive

## Cc1nc2sc(C(=O)NCCc3ccncc3)c(N)c2c(C)c1Cl
At 30 µM (top of the series)
  percent of ACh max response: inactive

## Cc1nc2sc(C(=O)NCc3ccc4c(c3)OCO4)c(N)c2c(C)c1Cl
At 36.8 µM (top of the series)
  percent of ACh max response: inactive

## Cc1nc2sc(C(=O)NC3CC3)c(N)c2c(C)c1Cl
  EC50: 640 nM

## Cc1nc2sc(C(=O)NCc3ccccc3)c(N)c2c(C)c1Cl
At 37.4 µM (top of the series)
  percent of ACh max response: inactive

## Cc1nc2sc(C(=O)NCc3cccnc3)c(N)c2c(C)c1Cl
At 45.3 µM (top of the series)
  percent of ACh max response: inactive
